According to the EternaBench riboswitch data:

Tested on: MS2 coat protein
Assay: apparent Kd, MS2 coat protein; higher = weaker binding; RNA-MaP array
How it was run: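 Apparent Kd was taken as the median of binding curves fitted cluster by cluster. The designed RNAs were made by transcription of sequenced DNA templates on an Illumina sequencing chip and exposed to fluorescently labeled MS2 coat protein (1.5 nM to 3 μM) at room temperature, with or without input ligand, for 0.8–1.5 h at the lowest and 10–20 min at the highest concentrations. Any design measured on fewer than 10 clusters was left out.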

[1] = designed as: OFF switch for flavin mononucleotide, no ligand
[2] = ligand present: flavin mononucleotide, designed as: OFF switch for flavin mononucleotide
[3] = designed as: ON switch for theophylline, no ligand
[4] = ligand present: theophylline, designed as: ON switch for theophylline
[5] = designed as: OFF switch for theophylline, no ligand
[6] = ligand present: theophylline, designed as: OFF switch for theophylline
[7] = designed as: ON switch for flavin mononucleotide, no ligand
[8] = ligand present: flavin mononucleotide, designed as: ON switch for flavin mononucleotide
[9] = designed as: ON switch for tryptophan, no ligand
[10] = ligand present: tryptophan, designed as: ON switch for tryptophan

Sequence	apparent Kd [1] [µM]	apparent Kd [2] [µM]	further results
CAGAACAACGAAGGAUAUGCGAAACAUGAGGAUCACCCAUGUGUGGUUUUACUCAAACACCUGUCGCAGAAGGUCGCGUAACGA	0.0379	0.0311	
UCGAUGGUAUCUGAUACCAGUAGCGUGCGUUACAUGAGGAUCACCCAUGUGCCUAUACUUUACCCUUGGCAGCAGUGGAUUCGAU			apparent Kd [3]: 0.207 µM; apparent Kd [4]: 0.0585 µM
ACCUAAGCCACAGAUACCAGAGUAAUAGGCCAAUUUCAAAACAUGAGGAUCACCCAUGUACUCCCUUGGCAGCUGCGAAUCGAAA			apparent Kd [5]: 0.0109 µM; apparent Kd [6]: 0.0152 µM
GUCUGAUGACAUGAGGAUCACCCAUGUUGUAGGGUUACCUUCAGAAGGGCGAACUCGUAUAGAGCGCAGGAUAUGAAUCAAAGA			apparent Kd [7]: 0.0295 µM; apparent Kd [8]: 0.0119 µM
UAUGUACAUGAGGAUCACCCAUGUUAGGAUAUAUGGCCGCGCUUUAAACACCGUGCACAUAGAAGGAACAUUUG	0.035	0.0337	
CUGUGAGUAGGAUAUGAUCACAAGUACAUGAGGAUCACCCAUGUGUGGCUCUGUACCGCCUCAGAAGGACUCGUCU	0.028	0.0948	
GACCACAUGAGGAUCACCCAUGUCUUGGUCCGAGGACCGGUACGGCCGCCACUCGAGAGCCGUACAAAUAAACGGAGUGCCAUCA			apparent Kd [9]: 0.0159 µM; apparent Kd [10]: 0.0135 µM
GUUAGUUACACGGCCGCCACUCUUUGGCUUGGCUCAAGCUCCCAACAUGAGGAUCACCCAUGUCAGAGGACCGGGUGAACAACGU			apparent Kd [9]: 0.134 µM; apparent Kd [10]: 0.112 µM
AAGCUACAUGAGGAUCACCCAUGUCUCACGUCACUAGGAUAUCUGAAGGUGACGAAGUUCAGAGAAGGAGUGCAUC			apparent Kd [7]: 0.0972 µM; apparent Kd [8]: 0.0832 µM
AUUGUGAACCUGAUCGUAUAAUGUAGCGAUACCAGUAUAAUACAUUACCCUUGGCAGCGCGACACAUGAGGAUCACCCAUGUAAG			apparent Kd [5]: 0.0265 µM; apparent Kd [6]: 0.0394 µM
AUUUAAAAGUUAGGAUAUCUCAUCAGCUCAAUAGAUGACAUGAGGAUCACCCAUGUGACCAAAGGAGAGAAGGAACUCAUAAUG	0.0651	0.0314	
CCCAUACAUGAGGAUCACCCAUGUGUUGAUACCAGCAUAUGUAGAUGCCCUUGGCAGCAAGCUUGGGUCACUGGAAAACAUCUAA			apparent Kd [3]: 0.0259 µM; apparent Kd [4]: 0.0565 µM
ACGCGCUGGGCGGCCGCCACUCACCUGCCGUGGACAUUUCGAGGUCACAUGAGGAUCACCCAUGUGAGGACCGGGCCCUGUAGGC			apparent Kd (designed as: OFF switch for tryptophan, no ligand): 0.0132 µM; apparent Kd (ligand present: tryptophan, designed as: OFF switch for tryptophan): 0.0212 µM
CGCUGUUGGCAGGAUAUAUUCGCAGCCCAGGCAAUAGAAGGGCCGACAUGAGGAUCACCCAUGUGUCUACAGGG	0.117	0.341	
AUCGACAAAGGAUAUGAUGCGAAUGACAUGAGGAUCACCCAUGUGGAGCCAAGUGUCCCGUCAGAAGGUUGUACGU	0.152	0.313	
UAUUGUUUAGGAUAUACAUGAGGAUCACCCAUGUCAACGACCGUUAUAAAAUCUAAGUGUAGAAGGAAACGCCC	0.0135	0.0121	
AAAGCCUUUCUAGGAUAUCAAUACAGUCGUGGUUGAGAAGGAGAAACUGCGUUCUAGACAUGAGGAUCACCCAUGUCCUCAAUG			apparent Kd [7]: 0.0986 µM; apparent Kd [8]: 0.0719 µM
AGAAUAUGAAUAGGAUAUCUGCGUAAUGAUAAAAGAGAAGGAAUUAGAAGUAUUACAUGAGGAUCACCCAUGUUUGAUAAGAAA			apparent Kd [7]: 0.00961 µM; apparent Kd [8]: 0.00877 µM
AGAUCCUUGGUCAGGAUAUCCAAUAAAGCCGUUUGGGAGAAGGGACAUGAGGAUCACCCAUGUAAAUUGACCAC	0.0122	0.0323	
UCGGUUCGCGGAGGAUAUACUUCACUUCAGGAAGUAGAAGGCCGGCGGUGCUAAGGGUCACAUGAGGAUCACCCAUGUCUUCAC			apparent Kd [7]: 0.0306 µM; apparent Kd [8]: 0.0207 µM
CAUUCACUAACUCCACAUGAGGAUCACCCAUGUUGAGGUCCGAGAAGGUGCACUACGUGGGAGCGCAAGGAUAUCGCCUAGUAA			apparent Kd [7]: 0.00984 µM; apparent Kd [8]: 0.00764 µM

Sequence	apparent Kd [1] [µM]	apparent Kd [2] [µM]	further results
UUUUCUGAGGAGAAGGACGACCACAAACAUGAGGAUCACCCAUGUCUUACUAUCUGACCGCCAUCGUAGGAUAUCCCGAGGGAG			apparent Kd [7]: 0.0112 µM; apparent Kd [8]: 0.0102 µM
GAAUCAUGACAGAAGGCACGGAAUACCCGGCUGUGAGGAUAUGUUUGAAAACAGACAUGAGGAUCACCCAUGUCCGAAGUGUCU	0.301	0.555	
UAACCACAUGAGGAUCACCCAUGUCCCACAUUCGCAGGAUAUGGGUCACUGAGGUCACUACCAGAAGGGCGGAUGC			apparent Kd [7]: 0.467 µM; apparent Kd [8]: 0.178 µM
GCUAGUUCACAGAAGGCGUCCGUGGGUGGCGCCUUACAUGAGGAUCACCCAUGUCAACCGUGCGACGAGGAUAUGUCAAUCGCA	0.0225	0.0216	
GCUGACCAGGAGAAGGGAUACGGUCUCCUUGUGGAAAUGAACAUGAGGAUCACCCAUGUAUUAGAUCAGGAUAUCCAAUGGAGG	0.0134	0.0144	
CUCUUGCGGUUAGGAUAUUCCCUUGAAAACAAUGAAGAAGGAACCAGAUGAUCACAUGUCCUACAUGAGGAUCACCCAUGUUAA	0.353	0.211	
ACAUGAGGAUCACCCAUGUUUGACUGGGCUUGCUCUCGCCGUAGAAGGUUUCAUUAAGUAGAGGAAAAGGAUAUACACUGGGCC	0.0122	0.0107	
CCACGCUCAGUUAGGAUAUGAUCCAUUACCAGUGAUCAGAAGGAACAUGAGGAUCACCCAUGUACAGUACGAGA	0.00962	0.0142	
CCGCGUGCGGAAGGAUAUAUCCUAUGUUAGGAAAAUAACACAUGAGGAUCACCCAUGUCGAAGAGAUAGAAGGUCCGACAUACA			apparent Kd [7]: 0.0295 µM; apparent Kd [8]: 0.014 µM
UUCGCCACGCAAGGAUAUGAUACUUAUUGCUGUUCAGAAGGUGCGACAUGAGGAUCACCCAUGUGGUGUGUCCAGGGAGGCUAG	0.333	0.336	
UCGUGCAGUGAGGAUAUCCCGAAGGCUUCCAUUGGAGAAGGCACUACAUGAGGAUCACCCAUGUGGCUUGAUAA	0.044	0.0565	
UCAUGGUCAGGAUAUACGAUUAGACAUGGCUUCGAUAAGUCGUAGAAGGGACAUGAGGAUCACCCAUGUAGCAA	0.109	0.0335	
AAUAGCUAAGGAUAUACGUACUCAGAGUGAUAAAUCAAAUAACAUGAGGAUCACCCAUGUAGAAGGAAGAAAUA	0.0309	0.0261	
CACGGAAAUCAGAAGGCGCCUACACACGCAUUGCGAGGAUAUGACCGGUCGGUCCACAUGAGGAUCACCCAUGUUAACUAACGC			apparent Kd [7]: 0.0163 µM; apparent Kd [8]: 0.0122 µM
GUGUACUUUGAAGGAUAUAACGGCGGCAUUUUCUUAGAAGGUCAAGGGACAUGAGGAUCACCCAUGUUAACAUUGGUUCUAACA	0.0106	0.0175	
AACAUGAGGAUCACCCAUGUCGGGUAUAGGAAUGUGUGUCUGCAGGAUAUGCCUUGCAUUGCAUAGCAGAAGGGCACGGCUCAG	0.125	0.0642	
UUACAGUCAGGAUAUUGAGUCACCCACAUGAGGAUCACCCAUGUACCUCGAAAACUGGAGCAAGAAGGGACUGCUG	0.0189	0.0264	
CGCUGCCGAAGAGGAUAUCCCACGACCCAAACUGGAGAAGGCUUUAGGUUUUGCCGACAUGAGGAUCACCCAUGUGUCAGUGCA	0.0131	0.0114	
UGAUUACAUGAGGAUCACCCAUGUGACUACGCCUCAGGAUAUGAUGACAAAUUCUAGAAGUCAGAAGGGAGUUUGU			apparent Kd [7]: 0.0291 µM; apparent Kd [8]: 0.0213 µM
UUUACCGACACAGAUCACUAAAACCUUGAUACCAGUCCCAGUGGCGACCCUUGGCAGCAAUAUACAUGAGGAUCACCCAUGUGCA			apparent Kd [5]: 0.0147 µM; apparent Kd [6]: 0.0167 µM
